Assay outcomes from PubChem.
PMI act hi M6P: human PMI activators, high substrate, primary screen, biochemical, fluorescence intensity, near-saturating mannose 6-phosphate; Mannose-6-phosphate isomerase (Homo sapiens), P34949; coupled PMI enzyme assay, resazurin fluorescence, 20 min; active compounds read high; 1 = untreated enzyme, 0 = substrate-free blank; activation factor at 20 µM; 190,000 tested, 0.34% active; AID 1216, 2008;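 active = activation factor of 2 or more at 20 µM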
Target sequence (P34949 whole entry, looked up): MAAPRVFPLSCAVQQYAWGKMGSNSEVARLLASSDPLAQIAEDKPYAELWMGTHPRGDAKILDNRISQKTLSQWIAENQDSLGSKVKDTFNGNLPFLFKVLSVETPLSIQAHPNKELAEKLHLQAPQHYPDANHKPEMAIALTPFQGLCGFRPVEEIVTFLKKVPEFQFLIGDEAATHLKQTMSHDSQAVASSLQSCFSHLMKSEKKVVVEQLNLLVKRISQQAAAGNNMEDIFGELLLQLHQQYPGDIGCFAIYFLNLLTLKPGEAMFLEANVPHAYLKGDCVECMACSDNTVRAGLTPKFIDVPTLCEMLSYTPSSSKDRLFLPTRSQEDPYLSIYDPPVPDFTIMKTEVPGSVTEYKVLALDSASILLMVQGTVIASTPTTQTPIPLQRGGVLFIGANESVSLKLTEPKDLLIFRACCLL
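test system = human PMI in coupled enzyme assay | medium = HEPES-buffered pH 7.4 with magnesium and detergent | also added = 1.0 mM mannose-6-phosphate substrate with 0.22 mM NADP+ | compound = 20 µM single dose | times = 20 min incubation at room temperature | measured by = resorufin fluorescence (Ex 544/Em 590 nm) from resazurin via diaphorase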
PTEN del growth: growth suppression of PTEN-null HCT116, primary screen, cell-based, CellTiter-Glo; AID 827, 2007; viability, % at 10 µM; 140,000 tested, 1.2% active; HCT116 PTEN-null viability, 60 h; active compounds read low;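 active = viability at or below a set limit, 4 SD under the median of all tested compounds, cut at about 3.7% in these data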;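 also: PTEN knockout HCT116 line with beta catenin targeted HCT116 as companion control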
HCT116 bCat-KO: primary screen for growth suppressors in beta-catenin knockout HCT116 cells (colon tumor, human). HCT116 beta-catenin knockout viability, CellTiter-Glo, 60 h; active compounds read low. viability, % at 10 µM. 140,000 tested, 1.5% active;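 active = viability at or under a set limit, the compound median less 4 SD, cut at about 6% in these data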;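 also: 0% = Hyamine 1622 control at 20 µM and 100% = untreated cell control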
PMI act: activators of human PMI, primary screen, biochemical, fluorescence intensity, near-Km mannose 6-phosphate; Mannose-6-phosphate isomerase (Homo sapiens), P34949; 190,000 tested, 0.005% active; AID 1214, 2008; activation factor at 20 µM; purified human PMI, coupled resazurin fluorescence, 20 min; active compounds read high; 1 = vehicle control, 0 substrate-free wells;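 active = activation factor of 2 or more at 20 µM, relative to plate controls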
Lmaj promast: Leishmania major promastigote growth inhibition, primary screen. Leishmania major promastigotes, resazurin fluorescence viability. inhibition, % at 10 µM. 200,000 tested, 9% active. AID 1063, 2008; in the data active = inhibition above about 50%;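 also: promastigotes grown with compound for 44 hours at 28 °C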
* marks the source's active call; other numbers are inactive results; x = no result shown. The list is not random: actives were taken first. Their share in the collection is about 9.6%.

SMILES	PMI act hi M6P	PTEN del growth	HCT116 bCat-KO	PMI act	Lmaj promast
CS(=O)(=O)N(Cc1ccc(C(=O)Nc2ccccc2Sc2ccccc2)cc1)c1ccccc1	0.9	95	84	0.9	4
Cc1cccc(CN2CCN(CC(=O)NCCCN3CCN(c4ccc(F)cc4)CC3)C2=O)c1	1	70	66	1	95*
Cc1ccccc1-n1nc2c(c1NC(=O)COc1ccc(Cl)cc1)CS(=O)C2 (stereo unspecified)	1.1	100	100	1.2	-3
Cc1ccc(C)c(OCC(=O)Nc2ccc3c(c2)OCO3)c1C	0.9	71	70	0.8	23
COc1ccc(CCNC(=O)CCC(=O)Nc2nnc(C(C)C)s2)cc1OC	1	99	90	1	60*
Cc1ccc(NC(=O)CSc2ncccc2C(=O)Oc2cccc([N+](=O)[O-])c2)cc1Cl	1.1	99	89	1.1	70*
CCN(C(=O)COC(=O)c1[nH]c(=O)[nH]c(=O)c1N)c1ccccc1	1.2	x	x	1.2	-7
CCN(CC)S(=O)(=O)c1ccc(C)c(NC(=S)N2CCN(Cc3ccc4c(c3)OCO4)CC2)c1	0.9	x	x	0.9	96*
COc1ccc(OC)c(-n2c(SCC(=O)Nc3cc(C)on3)nnc2-c2c[nH]c3ccccc23)c1	0.9	71	79	1	100*
CC(C)C(C)NC(=O)COc1ccc(S(=O)(=O)N2CCOCC2)cc1[N+](=O)[O-] (stereo unspecified)	0.9	88	87	1	49
O=C(CCN1C(=O)c2cccc3cccc(c23)C1=O)N1CCOCC1	1	x	x	1.1	4
Cc1ccccc1-c1nc(CN(Cc2c(C)nn(C)c2C)C2CC2)c(C)o1	0.9	x	x	0.9	2
O=C1CC(SC(=Nc2ccccc2)Nc2ccccc2)C(=O)N1c1cccc(Cl)c1 (stereo unspecified)	0.8	12	42	0.8	61*
CCC(=O)Nc1nc(-c2cc([N+](=O)[O-])cs2)cs1	1.1	x	x	1.3	90*
CCC(=O)Nc1ccc(Cl)c(NC(=O)c2c(OC)cccc2OC)c1	1.1	x	x	1.1	15
CCC(C(=O)OCC(=O)Nc1cc(Cl)cc(Cl)c1)c1ccccc1 (stereo unspecified)	0.8	77	80	0.8	-7
O=C(C[n+]1ccccc1)Nc1ccccc1Br	0.9	x	x	1	-2
c1ccc2c(c1)NC1(CCCCC1)n1c-2nc2ccccc21	0.9	91	93	0.9	42
Cc1ccc(OCc2nnc(SCc3cc(=O)[nH]c4ccccc34)n2-c2ccccc2)cc1	0.8	68	67	0.8	73*
O=C1NC2(CCCCC2)C(=O)N1Cc1cccc(C(F)(F)F)c1	1	x	x	1.1	98*
Cc1ccc(NC(=S)N(CCN2CCOCC2)Cc2cc3cc4c(cc3[nH]c2=O)OCO4)cc1	1	x	x	0.9	2
c1coc(CNc2c3c(nc4ccccc24)CCC3)c1	1	34	48	1	88*
CCSc1nnc(-c2ccccc2SC)o1	2.1*	x	x	1.8	-4
[O-]C1=N/[N+](=C/c2ccccc2Cl)CC1	2*	104	94	1.5	-5
CC(C)Cc1nnc(NC(=O)CCC(=O)NC2CCCc3ccccc32)s1 (stereo unspecified)	0.9	100	83	1	96*
SMILES	PMI act hi M6P	PTEN del growth	HCT116 bCat-KO	PMI act	Lmaj promast
O=c1cc(CSc2nc3ccccc3c(=O)[nH]2)c2ccc(O)cc2o1	0.9	x	x	0.9	-6
CCc1cccc(CC)c1NC(=O)COC(=O)CC1c2ccccc2CCN1S(=O)(=O)c1ccccc1 (stereo unspecified)	0.9	71	73	0.8	13
O=S(=O)(c1ccccc1)N1CCN(Cc2ccccc2C(F)(F)F)CC1	0.9	95	98	0.8	92*
COc1cccc(/C=N/Nc2nc(Nc3ccc([N+](=O)[O-])cc3)nc(N3CCCC3)n2)c1O	1	x	x	1.2	100*
CCOC(=O)N1CCN(CC(=O)Nc2ccc([N+](=O)[O-])cc2C(=O)Nc2ccccc2F)CC1	0.9	51	60	0.8	75*
O=C(NCCc1ccc(Cl)cc1)C1CCN(S(=O)(=O)c2ccc(Br)s2)CC1	0.9	x	x	0.9	3
CCN(CC)S(=O)(=O)c1ccc2c(c1)nc(SCC(=O)NC1CC1)n2-c1ccccc1OC	1.1	82	89	1	80*
